Test results reported in ChEMBL document CHEMBL5344414, “Maleimide constrained BAD BH3 domain peptides as BCL-xL Inhibitors: A versatile approach to rapidly identify sites compatible with peptide constraining” (Bioorg Med Chem Lett, 2023).
Calls of active or inactive are those of the source. No cut-off for these calls is given here. Where a SMILES comes first, the peptide text is derived from it.

Each compound was assayed against BCL2L1/BAD (Homo sapiens, UniProt Q07817) (assay: Inhibition of BAD/His-SUMO tagged BCL-XL (1 to 209 residues; missing 27 to 82 residues) (unknown origin) overexpressed in Escherichia coli BL21 protein-protein interaction by fluorescence anisotropy competition assay).
BCL2L1/BAD, sequence (Q92934 whole entry, the tested form may be a part): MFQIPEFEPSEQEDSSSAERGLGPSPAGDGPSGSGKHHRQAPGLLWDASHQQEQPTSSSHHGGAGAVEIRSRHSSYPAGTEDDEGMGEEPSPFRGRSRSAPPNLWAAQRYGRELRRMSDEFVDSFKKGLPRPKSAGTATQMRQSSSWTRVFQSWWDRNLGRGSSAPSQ
BCL2L1/BAD, sequence (Q07817 whole entry, the tested form may be a part): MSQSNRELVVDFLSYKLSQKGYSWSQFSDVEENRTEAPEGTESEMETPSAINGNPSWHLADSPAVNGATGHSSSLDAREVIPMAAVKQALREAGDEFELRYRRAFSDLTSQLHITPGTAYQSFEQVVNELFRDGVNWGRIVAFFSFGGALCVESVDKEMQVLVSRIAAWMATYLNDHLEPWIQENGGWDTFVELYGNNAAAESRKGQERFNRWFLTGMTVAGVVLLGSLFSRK
In short: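 Final conditions: 200 nM BCL-xL, 50 nM tracer, 20 mM Tris, 150 mM NaCl, pH 7.6, 20 °C, with peptide titrated. Tracer Kd for BCL-xL was determined beforehand by direct titration (6 nM-125 μM protein).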
With `CSCC[C@H](NC(=O)[C@H](CCCNC(=N)N)NC(=O)[C@H](CCCNC(=N)N)NC(=O)[C@H](CC(C)C)NC(=O)[C@H](CCC(=O)O)NC(=O)[C@H](CCCNC(=N)N)NC(=O)CNC(=O)[C@H](Cc1ccc(O)cc1)NC(=O)[C@H](CCCNC(=N)N)NC(=O)[C@H](CCC(N)=O)NC(=O)[C@H](C)NC(=O)[C@H](C)NC(=O)[C@H](Cc1c[nH]c2ccccc12)NC(=O)[C@H](CC(C)C)NC(=O)[C@H](CC(N)=O)NC(C)=O)C(=O)N[C@@H](CO)C(=O)N[C@@H](CC(=O)O)C(=O)N[C@@H](CCC(=O)O)C(=O)N[C@@H](Cc1ccccc1)C(=O)N[C@H](C(=O)N[C@@H](CC(=O)O)C(=O)N[C@@H](CO)C(=O)N[C@@H](Cc1ccccc1)C(=O)N[C@@H](CCCCN)C(=O)N[C@@H](CCCCN)C(N)=O)C(C)C` the IC50 was 0.2 µM. `CSCC[C@H](NC(=O)[C@@H]1CS2=S(C[C@H](NC(=O)CNC(=O)[C@H](Cc3ccc(O)cc3)NC(=O)[C@H](CCCNC(=N)N)NC(C)=O)C(=O)N[C@@H](CCC(=O)O)C(=O)N[C@@H](CC(C)C)C(=O)N[C@@H](CCCNC(=N)N)C(=O)N1)C(=O)NC2=O)C(=O)N[C@@H](CO)C(=O)N[C@@H](CC(=O)O)C(=O)N[C@@H](CCC(=O)O)C(=O)N[C@@H](Cc1ccccc1)C(=O)N[C@H](C(=O)N[C@@H](CC(=O)O)C(=O)N[C@@H](CO)C(=O)N[C@@H](Cc1ccccc1)C(=O)N[C@@H](CCCCN)C(=O)N[C@@H](CCCCN)C(N)=O)C(C)C` (stereo partly specified) was tested, and the IC50 was > 50 µM. In the case of `CSCC[C@H](NC(=O)[C@H](CCCNC(=N)N)NC(=O)[C@H](CCCNC(=N)N)NC(=O)[C@H](CC(C)C)NC(=O)[C@H](CCC(=O)O)NC(=O)[C@H](CCCNC(=N)N)NC(=O)CNC(=O)[C@H](Cc1ccc(O)cc1)NC(=O)[C@H](CCCNC(=N)N)NC(C)=O)C(=O)N[C@@H](CO)C(=O)N[C@H]1CS2=S(C[C@@H](C(=O)N[C@@H](CO)C(=O)N[C@@H](Cc3ccccc3)C(=O)N[C@@H](CCCCN)C(=O)N[C@@H](CCCCN)C(N)=O)NC(=O)[C@H](C(C)C)NC(=O)[C@H](Cc3ccccc3)NC(=O)[C@H](CCC(=O)O)NC1=O)C(=O)NC2=O` (stereo partly specified), the IC50 is reported as > 50 µM. `CSCC[C@H](NC(=O)[C@H](CCCNC(=N)N)NC(=O)[C@H](CCCNC(=N)N)NC(=O)[C@H](CC(C)C)NC(=O)[C@@H]1CS2=S(C[C@H](NC(C)=O)C(=O)N[C@@H](Cc3ccc(O)cc3)C(=O)NCC(=O)N[C@@H](CCCNC(=N)N)C(=O)N1)C(=O)NC2=O)C(=O)N[C@@H](CO)C(=O)N[C@@H](CC(=O)O)C(=O)N[C@@H](CCC(=O)O)C(=O)N[C@@H](Cc1ccccc1)C(=O)N[C@H](C(=O)N[C@@H](CC(=O)O)C(=O)N[C@@H](CO)C(=O)N[C@@H](Cc1ccccc1)C(=O)N[C@@H](CCCCN)C(=O)N[C@@H](CCCCN)C(N)=O)C(C)C` (stereo partly specified) was tested, and the IC50 was 5.5 µM. In the case of `CSCC[C@H](NC(=O)[C@H](CCCNC(=N)N)NC(=O)[C@@H]1CS2=S(C[C@H](NC(=O)[C@H](Cc3ccc(O)cc3)NC(=O)[C@H](CCCNC(=N)N)NC(C)=O)C(=O)N[C@@H](CCCNC(=N)N)C(=O)N[C@@H](CCC(=O)O)C(=O)N[C@@H](CC(C)C)C(=O)N1)C(=O)NC2=O)C(=O)N[C@@H](CO)C(=O)N[C@@H](CC(=O)O)C(=O)N[C@@H](CCC(=O)O)C(=O)N[C@@H](Cc1ccccc1)C(=O)N[C@H](C(=O)N[C@@H](CC(=O)O)C(=O)N[C@@H](CO)C(=O)N[C@@H](Cc1ccccc1)C(=O)N[C@@H](CCCCN)C(=O)N[C@@H](CCCCN)C(N)=O)C(C)C` (stereo partly specified), the IC50 is reported as > 50 µM. `CSCC[C@@H]1NC(=O)[C@H](CCCNC(=N)N)NC(=O)[C@@H](NC(=O)[C@H](CC(C)C)NC(=O)[C@H](CCC(=O)O)NC(=O)[C@H](CCCNC(=N)N)NC(=O)CNC(=O)[C@H](Cc2ccc(O)cc2)NC(=O)[C@H](CCCNC(=N)N)NC(C)=O)CS2=S(C[C@@H](C(=O)N[C@@H](CCC(=O)O)C(=O)N[C@@H](Cc3ccccc3)C(=O)N[C@H](C(=O)N[C@@H](CC(=O)O)C(=O)N[C@@H](CO)C(=O)N[C@@H](Cc3ccccc3)C(=O)N[C@@H](CCCCN)C(=O)N[C@@H](CCCCN)C(N)=O)C(C)C)NC(=O)[C@H](CO)NC1=O)C(=O)NC2=O` (stereo partly specified) was tested, and the IC50 was > 50 µM. In the case of `CSCC[C@H](NC(=O)[C@H](CCCNC(=N)N)NC(=O)[C@H](CCCNC(=N)N)NC(=O)[C@H](CC(C)C)NC(=O)[C@H](CCC(=O)O)NC(=O)[C@H](CCCNC(=N)N)NC(=O)CNC(=O)[C@H](Cc1ccc(O)cc1)NC(=O)[C@H](CCCNC(=N)N)NC(C)=O)C(=O)N[C@H]1CS2=S(C[C@@H](C(=O)N[C@@H](CC(=O)O)C(=O)N[C@@H](CO)C(=O)N[C@@H](Cc3ccccc3)C(=O)N[C@@H](CCCCN)C(=O)N[C@@H](CCCCN)C(N)=O)NC(=O)[C@H](Cc3ccccc3)NC(=O)[C@H](CCC(=O)O)NC(=O)[C@H](CC(=O)O)NC1=O)C(=O)NC2=O` (stereo partly specified), the IC50 is reported as > 50 µM. With `CSCC[C@H](NC(=O)[C@H](CCCNC(=N)N)NC(=O)[C@H](CCCNC(=N)N)NC(=O)[C@H](CC(C)C)NC(=O)[C@H](CCC(=O)O)NC(=O)[C@H](CCCNC(=N)N)NC(=O)CNC(=O)[C@H](Cc1ccc(O)cc1)NC(=O)[C@H](CCCNC(=N)N)NC(C)=O)C(=O)N[C@@H](CO)C(=O)N[C@@H](CC(=O)O)C(=O)N[C@H]1CS2=S(C[C@@H](C(=O)N[C@@H](Cc3ccccc3)C(=O)N[C@@H](CCCCN)C(=O)N[C@@H](CCCCN)C(N)=O)NC(=O)[C@H](CC(=O)O)NC(=O)[C@H](C(C)C)NC(=O)[C@H](Cc3ccccc3)NC1=O)C(=O)NC2=O` (stereo partly specified) the IC50 was > 50 µM. Work on `CSCC[C@H](NC(=O)[C@H](CCCNC(=N)N)NC(=O)[C@H](CCCNC(=N)N)NC(=O)[C@H](CC(C)C)NC(=O)[C@H](CS)NC(=O)[C@H](CCCNC(=N)N)NC(=O)CNC(=O)[C@H](Cc1ccc(O)cc1)NC(=O)[C@H](CS)NC(C)=O)C(=O)N[C@@H](CO)C(=O)N[C@@H](CC(=O)O)C(=O)N[C@@H](CCC(=O)O)C(=O)N[C@@H](Cc1ccccc1)C(=O)N[C@H](C(=O)N[C@@H](CC(=O)O)C(=O)N[C@@H](CO)C(=O)N[C@@H](Cc1ccccc1)C(=O)N[C@@H](CCCCN)C(=O)N[C@@H](CCCCN)C(N)=O)C(C)C` (Ac-CYGRCLRRMSDEFVDSFKK-NH2) yielded an IC50 of 5.1 µM. `CSCC[C@H](NC(=O)[C@H](CCCNC(=N)N)NC(=O)[C@H](CS)NC(=O)[C@H](CC(C)C)NC(=O)[C@H](CCC(=O)O)NC(=O)[C@H](CCCNC(=N)N)NC(=O)[C@H](CS)NC(=O)[C@H](Cc1ccc(O)cc1)NC(=O)[C@H](CCCNC(=N)N)NC(C)=O)C(=O)N[C@@H](CO)C(=O)N[C@@H](CC(=O)O)C(=O)N[C@@H](CCC(=O)O)C(=O)N[C@@H](Cc1ccccc1)C(=O)N[C@H](C(=O)N[C@@H](CC(=O)O)C(=O)N[C@@H](CO)C(=O)N[C@@H](Cc1ccccc1)C(=O)N[C@@H](CCCCN)C(=O)N[C@@H](CCCCN)C(N)=O)C(C)C` (Ac-RYCRELCRMSDEFVDSFKK-NH2) was tested, and the IC50 was 11.8 µM. `CSCC[C@H](NC(=O)[C@H](CS)NC(=O)[C@H](CCCNC(=N)N)NC(=O)[C@H](CC(C)C)NC(=O)[C@H](CCC(=O)O)NC(=O)[C@H](CS)NC(=O)CNC(=O)[C@H](Cc1ccc(O)cc1)NC(=O)[C@H](CCCNC(=N)N)NC(C)=O)C(=O)N[C@@H](CO)C(=O)N[C@@H](CC(=O)O)C(=O)N[C@@H](CCC(=O)O)C(=O)N[C@@H](Cc1ccccc1)C(=O)N[C@H](C(=O)N[C@@H](CC(=O)O)C(=O)N[C@@H](CO)C(=O)N[C@@H](Cc1ccccc1)C(=O)N[C@@H](CCCCN)C(=O)N[C@@H](CCCCN)C(N)=O)C(C)C` (Ac-RYGCELRCMSDEFVDSFKK-NH2) gave an IC50 of 6.8 µM. In the case of `CSCC[C@H](NC(=O)[C@H](CCCNC(=N)N)NC(=O)[C@H](CS)NC(=O)[C@H](CC(C)C)NC(=O)[C@H](CCC(=O)O)NC(=O)[C@H](CCCNC(=N)N)NC(=O)CNC(=O)[C@H](Cc1ccc(O)cc1)NC(=O)[C@H](CCCNC(=N)N)NC(C)=O)C(=O)N[C@@H](CO)C(=O)N[C@@H](CS)C(=O)N[C@@H](CCC(=O)O)C(=O)N[C@@H](Cc1ccccc1)C(=O)N[C@H](C(=O)N[C@@H](CC(=O)O)C(=O)N[C@@H](CO)C(=O)N[C@@H](Cc1ccccc1)C(=O)N[C@@H](CCCCN)C(=O)N[C@@H](CCCCN)C(N)=O)C(C)C` (Ac-RYGRELCRMSCEFVDSFKK-NH2), the IC50 is reported as > 50 µM. `CSCC[C@H](NC(=O)[C@H](CCCNC(=N)N)NC(=O)[C@H](CCCNC(=N)N)NC(=O)[C@H](CC(C)C)NC(=O)[C@H](CCC(=O)O)NC(=O)[C@H](CCCNC(=N)N)NC(=O)CNC(=O)[C@H](Cc1ccc(O)cc1)NC(=O)[C@H](CCCNC(=N)N)NC(C)=O)C(=O)N[C@@H](CS)C(=O)N[C@@H](CC(=O)O)C(=O)N[C@@H](CCC(=O)O)C(=O)N[C@@H](Cc1ccccc1)C(=O)N[C@@H](CS)C(=O)N[C@@H](CC(=O)O)C(=O)N[C@@H](CO)C(=O)N[C@@H](Cc1ccccc1)C(=O)N[C@@H](CCCCN)C(=O)N[C@@H](CCCCN)C(N)=O` (Ac-RYGRELRRMCDEFCDSFKK-NH2) gave an IC50 of 2.9 µM. For `CSCC[C@H](NC(=O)[C@H](CCCNC(=N)N)NC(=O)[C@H](CCCNC(=N)N)NC(=O)[C@H](CC(C)C)NC(=O)[C@H](CCC(=O)O)NC(=O)[C@H](CCCNC(=N)N)NC(=O)CNC(=O)[C@H](Cc1ccc(O)cc1)NC(=O)[C@H](CCCNC(=N)N)NC(C)=O)C(=O)N[C@@H](CO)C(=O)N[C@@H](CS)C(=O)N[C@@H](CCC(=O)O)C(=O)N[C@@H](Cc1ccccc1)C(=O)N[C@H](C(=O)N[C@@H](CS)C(=O)N[C@@H](CO)C(=O)N[C@@H](Cc1ccccc1)C(=O)N[C@@H](CCCCN)C(=O)N[C@@H](CCCCN)C(N)=O)C(C)C` (Ac-RYGRELRRMSCEFVCSFKK-NH2), the IC50 was > 50 µM. With `CSCC[C@H](NC(=O)[C@H](CCCNC(=N)N)NC(=O)[C@H](CCCNC(=N)N)NC(=O)[C@H](CC(C)C)NC(=O)[C@H](CCC(=O)O)NC(=O)[C@H](CCCNC(=N)N)NC(=O)CNC(=O)[C@H](Cc1ccc(O)cc1)NC(=O)[C@H](CCCNC(=N)N)NC(C)=O)C(=O)N[C@@H](CO)C(=O)N[C@@H](CC(=O)O)C(=O)N[C@@H](CS)C(=O)N[C@@H](Cc1ccccc1)C(=O)N[C@H](C(=O)N[C@@H](CC(=O)O)C(=O)N[C@@H](CS)C(=O)N[C@@H](Cc1ccccc1)C(=O)N[C@@H](CCCCN)C(=O)N[C@@H](CCCCN)C(N)=O)C(C)C` (Ac-RYGRELRRMSDCFVDCFKK-NH2) the IC50 was 4.5 µM.

Each compound was assayed against Induced myeloid leukemia cell differentiation protein Mcl-1/BH3-interacting domain death agonist (Homo sapiens) (UniProt Q07820+P55957) (assay: Inhibition of BID/MCL-1 interaction (unknown origin) by fluorescence anisotropy competition assay).
Induced myeloid leukemia cell differentiation protein Mcl-1/BH3-interacting domain death agonist (Homo sapiens), sequence (P55957 whole entry, looked up, the tested form may be a part): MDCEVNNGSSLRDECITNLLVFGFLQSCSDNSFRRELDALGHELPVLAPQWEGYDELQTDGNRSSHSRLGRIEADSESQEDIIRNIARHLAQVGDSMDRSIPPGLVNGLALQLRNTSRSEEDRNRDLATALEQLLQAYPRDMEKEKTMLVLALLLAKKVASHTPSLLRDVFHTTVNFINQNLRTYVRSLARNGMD
Induced myeloid leukemia cell differentiation protein Mcl-1/BH3-interacting domain death agonist (Homo sapiens), sequence (Q07820 whole entry, looked up, the tested form may be a part): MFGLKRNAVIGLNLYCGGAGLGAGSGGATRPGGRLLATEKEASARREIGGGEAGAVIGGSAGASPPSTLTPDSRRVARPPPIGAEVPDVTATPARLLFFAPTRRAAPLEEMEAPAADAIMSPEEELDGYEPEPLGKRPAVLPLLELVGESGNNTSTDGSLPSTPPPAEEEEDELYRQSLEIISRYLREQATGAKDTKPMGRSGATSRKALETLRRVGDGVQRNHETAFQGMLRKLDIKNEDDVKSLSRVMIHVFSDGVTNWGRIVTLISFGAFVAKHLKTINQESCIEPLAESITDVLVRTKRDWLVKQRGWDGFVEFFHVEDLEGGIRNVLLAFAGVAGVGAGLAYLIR
Type: protein assay
With `CSCC[C@H](NC(=O)[C@H](CCCNC(=N)N)NC(=O)[C@H](CCCNC(=N)N)NC(=O)[C@H](CC(C)C)NC(=O)[C@H](CCC(=O)O)NC(=O)[C@H](CCCNC(=N)N)NC(=O)CNC(=O)[C@H](Cc1ccc(O)cc1)NC(=O)[C@H](CCCNC(=N)N)NC(=O)[C@H](CCC(N)=O)NC(=O)[C@H](C)NC(=O)[C@H](C)NC(=O)[C@H](Cc1c[nH]c2ccccc12)NC(=O)[C@H](CC(C)C)NC(=O)[C@H](CC(N)=O)NC(C)=O)C(=O)N[C@@H](CO)C(=O)N[C@@H](CC(=O)O)C(=O)N[C@@H](CCC(=O)O)C(=O)N[C@@H](Cc1ccccc1)C(=O)N[C@H](C(=O)N[C@@H](CC(=O)O)C(=O)N[C@@H](CO)C(=O)N[C@@H](Cc1ccccc1)C(=O)N[C@@H](CCCCN)C(=O)N[C@@H](CCCCN)C(N)=O)C(C)C` the inhibition was “inactive”.
